Most compounds without a hit are left out; they make up all but 2.5% or so of the library.
PMI act satM6P: activators of human phosphomannose isomerase at near-saturating mannose 6-phosphate; activation factor at 20 µM; actives 0.34% (n = 190,000); coupled PMI enzyme assay, resazurin fluorescence, 20 min; hits give high values; 1 = untreated enzyme, 0 = substrate-free blank; P34949;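 active = activation factor of 2 or more at 20 µM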
Target sequence (P34949 whole entry, looked up): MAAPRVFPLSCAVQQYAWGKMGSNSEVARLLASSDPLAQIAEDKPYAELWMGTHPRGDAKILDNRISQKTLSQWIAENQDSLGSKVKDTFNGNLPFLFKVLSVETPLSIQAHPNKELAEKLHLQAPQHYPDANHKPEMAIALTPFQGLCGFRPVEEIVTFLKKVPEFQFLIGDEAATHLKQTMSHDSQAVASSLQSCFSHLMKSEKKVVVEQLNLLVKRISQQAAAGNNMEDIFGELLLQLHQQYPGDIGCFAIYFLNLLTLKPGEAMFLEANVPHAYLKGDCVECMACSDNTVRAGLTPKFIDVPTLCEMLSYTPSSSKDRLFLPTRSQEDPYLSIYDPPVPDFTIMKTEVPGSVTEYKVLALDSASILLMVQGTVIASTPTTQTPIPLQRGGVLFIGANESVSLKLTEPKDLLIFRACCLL
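Test system – human PMI in coupled enzyme assay · Timing – 20 min incubation at room temperature · Detection – Diaphorase-driven resazurin-to-resorufin fluorescence, excitation 544, emission 590 nm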
FLuc inhib CS: counter-screen for luciferase assay inhibitors: firefly luciferase inhibition; ATPLite firefly luciferase biochemical luminescence, 10 min; inhibition, % at 10 µM; actives 1.5% (n = 200,000); AID 1006;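 active = inhibition above about 50% when tested at 10 µM, limit read from the data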
PMI activator: activators of human phosphomannose isomerase. P34949. purified human PMI, coupled resazurin fluorescence, 20 min; hits give high values; 1 = vehicle control, 0 substrate-free wells. activation factor at 20 µM. actives 0.005% (n = 190,000);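 active = activation factor of 2 or more at 20 µM, relative to plate controls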
FLuc stim CS: firefly luciferase counter-screen for stimulation assays | ATPlite luciferase biochemical, luminescence, 10 min; 0 = ATP-free wells, 1 = DMSO control | AID 1027 | 200,000 tested, under 10 active | P08659 | activation factor at 10 µM;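 active = luciferase activation factor, scaled between plate controls, of at least 2 with compound at 10 µM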
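Assay system – cell-free luciferase reagent · Medium – PBS-based ATP solution · Dosing – test compounds dosed from 2 mM stocks in 100% DMSO · Timing – 10 min, room temperature · Technique – light output (luminescence) · Measure – luminescence gain marking luciferase activators · Controls – No-ATP low control, compound-free enzyme-plus-ATP high control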
Diaph act CS: diaphorase activation or chemical reduction counter-screen; actives 0.005% (n = 190,000); Diaphorase/resazurin coupled assay, resorufin fluorescence, 16 min; hits give high values; 1 = vehicle wells, 0 = NADH-free wells; activation factor at 20 µM;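 active = diaphorase activity raised at least twofold by the compound at 20 µM; inactive = activation factor below 2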
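Test system: Clostridium kluyveri diaphorase, purified enzyme; input: enzyme 0.07 U/mL final; buffer or medium: 50 mM HEPES pH 7.4 with 4.542 mM MgCl2, 0.005% Tween 20; also added: 0.114 mM NADH and 0.1 mM resazurin, final amounts; schedule: 16 min enzyme reaction, ambient temperature; technique: fluorescence of resorufin, 544 nm excitation, 590 nm emission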
Diaph inh CS: diaphorase inhibition or chemical oxidation counter-screen; diaphorase resazurin-to-resorufin fluorescence, NADH, 16 min; bacterial (C. kluyveri) enzyme, not human; inhibition, % at 20 µM; actives 0.69% (n = 190,000); AID 1217;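 active = primary screen inhibition at 20 µM above a set limit, cut at about 50% in these data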;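 also: plate controls were DMSO with full reaction for no effect and wells lacking NADH for full effect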
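material = Clostridium kluyveri diaphorase enzyme | amount = 0.14 U/mL diaphorase, enzyme working solution | schedule = incubation 16 min, room temperature | detection = fluorescence of resorufin formed from resazurin, Ex 544/Em 590 nm | benchmarks = positive control minus NADH, DMSO neutral control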
Numbers without * were called inactive.

SMILES	PMI act satM6P	FLuc inhib CS	PMI activator	FLuc stim CS	Diaph act CS	Diaph inh CS
Cn1c(=NC(=O)c2ccco2)sc2ccccc21	0.9	86*	1	0.1	0.8	16
CCOc1ccc(C(=O)NCC(=O)OCC(=O)Nc2ccc(C)c(S(=O)(=O)N(C)C)c2)cc1	0.9	65*	0.9	0.4	0.7	27
Cc1cc(/C=N/NC(=O)c2cccs2)c(C)n1-c1ccccc1	1	91*	1	0.1	0.9	7
CCCCc1c(C)nc2ccc(Br)cc2c1SC(N)N	2.2*	-7	1.7	1.1	1	-2
CC(C)c1nnc(NC(=O)c2sc3ccccc3c2Cl)s1	1	64*	1	0.4	1	5
CC1(c2ccc(OC(F)F)cc2)NC(=O)N(/N=C/c2c(O)ccc3ccccc23)C1=O (configuration not stated)	0.8	-8	0.9	1.1	0.8	19
COc1ccc(NC(=O)C2=Cc3ccccc3OC2)cc1	1	52*	0.9	0.5	0.9	11
Cc1ccccc1C(C(=O)NC1CCCC1)N(C(=O)CNC(=O)c1ccco1)c1cccnc1 (configuration not stated)	0.9	-3	0.9	1	0.9	11
Cc1ccc(-c2nc3ccccn3c2C=O)cc1	1	50*	1	0.5	1.1	-10
Oc1ccc2ccccc2c1CNc1cnc2ccccc2c1	0.6	1	0.5	1	0.4	60*
O=C(/C=C/c1ccccc1)Nc1ccc(Cl)cn1	0.7	22	0.9	0.8	0.9	13
COc1ccc(NC(=O)c2ccccn2)cc1	0.5	90*	1	0.1	1	4
Cc1ccc(C)c(S(=O)(=O)N2CCCOC2CNC(=O)C(=O)NCCCn2ccnc2)c1 (configuration not stated)	0.9	-5	0.9	1.1	0.9	13
Cc1ccc(C(=O)COC(=O)c2cc(=O)[nH]c3ccccc23)cc1C	1	55*	1	0.4	1	2
c1ccc2oc(C3=NNC(=NC4CC4)SC3)cc2c1	0.9	79*	0.8	0.2	0.8	19
COC(=O)c1ccc(CC(=O)c2c(C)cc(O)cc2O)o1	0.5	-7	0.8	1.1	0.6	40
CCN(CC)S(=O)(=O)c1ccc2[nH]c(=O)[nH]c2c1	0.9	-7	1	1.1	0.8	15
Cc1nc2ccccc2n1CCCOc1ccccc1	1.1	43	1.1	0.6	1	4
O/N=C/c1nc2cc(Cl)ccc2o1	0.9	0	1	1	1	2
CCOC(=O)C1=C(C)NC2=C(C(=O)CC(C)(C)C2)C1c1ccc(N(C)C)cc1 (configuration not stated)	1.5	-7	1.2	1.1	0.8	20
C/C(=N\Nc1nc2ccccc2[nH]1)c1ccc2c(c1)OCO2	1	32	0.9	0.7	1.1	-7
CNc1nc(SC(C)C(=O)Nc2ccc(Cl)c(Cl)c2)nc(N2CCOCC2)n1 (configuration not stated)	1	-3	1	1	1	2
O=C(COC(=O)C1CC(=O)N(Cc2ccccc2)C1)c1ccc(F)cc1 (configuration not stated)	1.1	-7	1.1	1.1	1.1	-11
CN1CCCN(C(=O)CC(c2ccccc2)c2ccccc2)CC1	1	-5	1	1	0.9	6
C/C(=N/NC(=O)c1cc(C2CC2)[nH]n1)c1cccs1	1	84*	1	0.2	1	4
SMILES	PMI act satM6P	FLuc inhib CS	PMI activator	FLuc stim CS	Diaph act CS	Diaph inh CS
O=C(NC(=S)Nc1ccccn1)c1cncc(Br)c1	1	64*	0.9	0.4	0.8	23
CC1CN(CC(O)COCc2ccc3c(c2)OCO3)CC(C)O1 (configuration not stated)	1.2	-7	1.2	1.1	1.1	-7
O=C(Cn1c(C(F)(F)F)nc2ccccc21)N/N=C/c1ccco1	1	-8	1.1	1.1	0.9	7
Cc1ccc(CN=C2Nc3ccccc3CS2)cc1	1	81*	0.9	0.2	0.9	14
Cc1cccnc1NC(=S)NC(=O)c1cncc(Br)c1	1	45	1	0.5	0.8	16
CNC(=O)c1ccc(-c2ccc(OC)cc2)s1	1	61*	1	0.4	0.9	14
Cc1ccc(/C=C/C(=O)C2C(=O)c3ccccc3C2=O)cc1	1.1	97*	1.1	0	1	5
CN1CCc2nc(NC(=O)c3cccc(S(=O)(=O)N4CCc5ccccc54)c3)sc2C1	1	1	0.9	1	1	2
O=C(O)c1cccc(N2C(=O)c3ccc(Oc4ccc(Cl)cc4)cc3C2=O)c1	0.9	4	0.8	1	0.8	18
CCn1ccc2cc(OC)ccc2c1=S	2*	5	1.4	0.9	0.9	14
COC(=O)CS(=O)(=O)c1ccsc1C(=O)Nc1ccc(F)cc1	0.9	-3	0.9	1	0.9	6
Cc1ccc(C(=O)N/N=C/c2ccc3c(c2)OCO3)o1	1	69*	1	0.3	1	4
CCSC1=N/C(=C/c2ccsc2)C(=O)N1c1ccccc1	0.8	-10	0.9	1.1	0.8	24
O=C(CSc1n[nH]c(=O)[nH]c1=O)Nc1ccc(C(=O)O)cc1	1.1	-4	1.1	1	1	-1
O=C(COC(=O)CNS(=O)(=O)c1cccc(Br)c1)NC(=O)Nc1ccc2c(c1)OCCO2	0.9	4	0.9	1	0.8	22
O=C(NCCc1nc2ccccc2[nH]1)/C(=C/c1ccco1)NC(=O)c1ccc(Br)o1	0.8	-2	0.9	1	0.7	30
Cc1ccccc1NC(=S)NNC(=O)c1csc2c1CCC(C)C2 (configuration not stated)	1.2	60*	1.2	0.4	1	-4
COC(=O)c1ccc(/C=N/Nc2nc3ccccc3[nH]2)cc1	1.1	44	1	0.6	1.1	-7
COc1ccc(NC(=S)Nc2ccc3nccnc3c2)cc1	0.3	13	0.2	0.9	0.3	65*
O=C(CC1CCCC1)OCn1nnc2ccccc2c1=O	1.1	-7	1	1.1	1	-3
CC(C)c1nc2sc3c(SCC(=O)NCc4ccco4)ncnc3c2c2c1CCC2	1	0	1.1	1	0.4	56*
CC(=O)c1cccc(NC(=O)CSc2ccc(-c3ccc4c(c3)OCO4)nn2)c1	1	21	1.1	0.8	0.9	8
O=C1CC(C(=O)Nc2ccc(Cl)cc2[N+](=O)[O-])C2(CCCCC2)O1 (configuration not stated)	1	-6	1	1.1	0.8	17

Source: PubChem BioAssay
